Results from publication PMC4128174 (European journal of medicinal chemistry, 2014).
Numbering of substitutions follows the chain as printed. Each block holds one molecule with its values, some of them ahead of it.

Columns and labels:
[1] = target: T1, IDE E341A (Homo sapiens, UniProt P14735, E341A); test: Hydrolysis of dual labelled Aβ16–23 by the E341A exosite mutant; format: biochemical
T1 sequence (P14735 1-1019 E341A): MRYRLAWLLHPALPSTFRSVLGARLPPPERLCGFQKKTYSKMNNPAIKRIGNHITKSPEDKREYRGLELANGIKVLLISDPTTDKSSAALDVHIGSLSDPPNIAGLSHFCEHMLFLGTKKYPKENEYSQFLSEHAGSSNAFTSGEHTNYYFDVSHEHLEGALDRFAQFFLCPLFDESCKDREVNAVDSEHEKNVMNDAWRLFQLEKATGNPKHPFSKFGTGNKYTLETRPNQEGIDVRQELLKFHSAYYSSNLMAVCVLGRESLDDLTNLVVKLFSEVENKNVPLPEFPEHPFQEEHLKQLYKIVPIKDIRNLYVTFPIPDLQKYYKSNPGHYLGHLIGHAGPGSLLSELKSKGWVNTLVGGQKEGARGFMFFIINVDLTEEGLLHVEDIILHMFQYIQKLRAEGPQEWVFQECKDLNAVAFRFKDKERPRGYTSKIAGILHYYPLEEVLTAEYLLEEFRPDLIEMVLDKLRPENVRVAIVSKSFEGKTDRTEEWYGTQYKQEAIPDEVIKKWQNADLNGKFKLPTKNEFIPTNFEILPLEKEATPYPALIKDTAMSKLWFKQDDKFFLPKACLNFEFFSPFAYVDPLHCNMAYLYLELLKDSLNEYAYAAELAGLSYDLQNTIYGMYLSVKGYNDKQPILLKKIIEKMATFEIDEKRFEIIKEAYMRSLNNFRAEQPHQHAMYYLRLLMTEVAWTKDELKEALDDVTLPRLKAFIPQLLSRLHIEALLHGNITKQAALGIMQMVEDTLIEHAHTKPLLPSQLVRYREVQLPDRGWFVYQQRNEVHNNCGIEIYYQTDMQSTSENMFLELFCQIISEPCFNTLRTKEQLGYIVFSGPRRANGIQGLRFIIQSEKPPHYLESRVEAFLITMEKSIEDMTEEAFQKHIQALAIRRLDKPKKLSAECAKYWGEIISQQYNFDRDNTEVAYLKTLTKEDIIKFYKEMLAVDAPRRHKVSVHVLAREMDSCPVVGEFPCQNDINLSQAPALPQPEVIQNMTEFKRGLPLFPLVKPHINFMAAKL

[2] = Cell permeability; format: in vitro ADME
[3] = target: T2, Human recombinant IDE (IDEwt) (Homo sapiens, UniProt P14735); format: biochemical; conditions: for activity on Aβ16–23 hydrolysis (in words): IDEwt
T2 sequence (P14735 1-1019): T1 sequence (P14735 1-1019 E341A) with A341E

[4] = tested on: β-pancreatic cells; test: Insulin secretion by β-pancreatic cells; format: cell-based
[5] = target: T3, hIDE (Homo sapiens, UniProt P14735); test: Hydrolysis of unlabelled native insulin by hIDE; format: biochemical; conditions: at 100µM
T3 sequence (P14735 1-1019): T1 sequence (P14735 1-1019 E341A) with A341E

[6] = tested on: hepatocytes; test: Repression of PEPCK by insulin on hepatocytes; format: cell-based
[7] = Solubility in PBS from a DMSO stock solution; format: physicochemical
[8] = Cell medium stability; format: in vitro ADME
[9] = LogD7.4, PBS/octanol partition from a DMSO stock solution; format: physicochemical; conditions: compared with 5
[10] = tested on: SH-SY5Y neuroblastoma cells (APPswe, APPwt); test: Cellular assay in the amyloid pathway; format: cell-based, human
How it was run: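 SH-SY5Y cells stably expressing human APP751 Swedish or […], grown in DMEM/10% FCS at 37 °C, 5% CO2. Treated 24 h after seeding with vehicle or test compound (10 mM DMSO stock). Medium cleared at 1000 × g and assayed by ELISA: Aβ1–40 diluted 1:10, Aβ1–42 undiluted. Duplicates from three experiments, normalised to untreated cells. RIPA lysates immunoblotted: 12 µg Bis-Tris gel; CTFs 30 µg Tris-Tricine gel.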

[11] = 0.1 or 10 µM, 24 h and 48 h, APPswe and APPwt SY5Y

behaviour as inhibitor [1]: full inhibitor
Compound: COC(=O)[C@H](Cc1c[nH]cn1)NC(=O)CN(CC(=O)O)Cc1ccccc1 [Compound 1, (S)-2-[2-(Benzyl-carboxymethyl-amino)-acetylamino]-3-(1H-imidazol-4-yl)-propionic acid methyl ester]

crossing of cell membranes (in words) [2]: does not cross easily cell membranes
Compound: CNC(=O)[C@H](Cc1c[nH]cn1)NC(=O)CN(CCCc1ccccc1)CC(=O)O [Compound 5, ((((S)-2-(1H-Imidazol-4-yl)-1-methylcarbamoyl-ethylcarbamoyl)-methyl)-(3-phenylpropyl)-amino)-acetic acid]

activity on Aβ16–23 hydrolysis (in words) [3]: completely abolish activity
Compound: COC(=O)[C@H](Cc1ccccc1)NC(=O)CN(CC(=O)O)Cc1ccccc1 [Compound 6, (S)-2-(2-(Benzyl-carboxymethyl-amino)-acetylamino)-3-phenyl-propionic acid methyl ester]

activity on Aβ16–23 hydrolysis (in words) [3]: completely abolish activity
Compound: COC(=O)[C@H](Cc1c[nH]cn1)NC(=O)CN(CC(=O)O)C(=O)c1ccccc1 [Compound 7, (S)-2-(2-(Benzoyl-carboxymethyl-amino)-acetylamino)-3-(1H-imidazol-4-yl)-propionic acid methyl ester]

residual activation of insulin hydrolysis [5]: 50 % of 5 activity
repression of PEPCK by insulin on hepatocytes [6]: nor modify
solubility (in words) [7]: good solubility
half-life [8]: 11.3 h
logD7.4 (in words) [9]: higher
Compound: CNC(=O)[C@H](Cc1c[nH]cn1)NC(=O)CN(CCCc1ccccc1)CC(=O)OC [Compound 8, ((((S)-2-(1H-Imidazol-4-yl)-1-methylcarbamoyl-ethyl-carbamoyl)-methyl)-(3-phenylpropyl)-amino)-acetic acid methyl ester]
level of insulin secreted by β-pancreatic cells [4]: did neither affect
effect on APP holoproteins and on CTFs [10]: No effect
extracellular levels of Aβ1–40 [10, 11]: dose-dependent increase
extracellular levels of Aβ1–42 [10, 11]: dose-dependent increase

Compound: O=C(O)CN(CCN(CC(=O)O)CC(=O)O)CC(=O)O [EDTA, reference compound]
inhibition by reference inhibitor ([3]; at 2 mM): 100%
